Reference: ChEMBL document CHEMBL4033800, “Further Developments of the Phenyl-Pyrrolyl Pentane Series of Nonsteroidal Vitamin D Receptor Modulators as Anticancer Agents” (J Med Chem, 2018)
Calls of active or inactive are those of the source. No cut-off for these calls is given here.

Assays:
[1] = test system: MCF7; assay: Induction of cell cycle arrest in human MCF7 cells assessed as accumulation at G0/G1 phase at 1 uM after 24 hrs by propidium iodide-staining based flow cytometry (reference value: 56.03%); format: functional
[2] = test system: L02; assay: Antiproliferative activity against human L02 cells after 48 hrs by MTT assay; format: cell-based; settings: L02, 48 h
[3] = test system: Mus musculus; assay: Hypercalcemic effect in ICR mouse at 0.5 to 5 mg/kg/day, ip administered for 7 days measured on day 8 post-dose by MTB-based assay relative to control; format: ADME, organism-based; settings: in vivo, 168 h
Method in brief: (§1)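 Mice were dosed i.p. over a 7-day period and serum calcium was then measured. Each dose level was compared with a vehicle-treated control group (saline cited as the comparator). Data are mean ± SEM, n = 6 per group. Significance versus vehicle was reported at p < 0.05, 0.01 and 0.001.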

[4] = test system: HepG2; assay: Induction of cell cycle arrest in human HepG2 cells at 1 uM after 24 hrs by propidium iodide-staining based flow cytometry; format: functional
[5] = test system: MCF7; assay: Induction of apoptosis in human MCF7 cells assessed as early apoptotic cells at 1 uM after 24 hrs by Annexin V-FITC/propidium iodide-staining based flow cytometry (reference value: 1.74%); format: functional
[6] = test system: HepG2; assay: Antiproliferative activity against human HepG2 cells after 48 hrs by MTT assay; format: functional, cell-based; settings: HepG2, 48 h
[7] = test system: MCF7; assay: Induction of apoptosis in human MCF7 cells assessed as necrotic cells at 1 uM after 24 hrs by Annexin V-FITC/propidium iodide-staining based flow cytometry (reference value: 0.031%); format: functional
[8] = test system: MCF7; assay: Induction of apoptosis in human MCF7 cells assessed as late apoptotic cells at 1 uM after 24 hrs by Annexin V-FITC/propidium iodide-staining based flow cytometry (reference value: 0.062%); format: functional
[9] = test system: MCF7; assay: Induction of apoptosis in human MCF7 cells assessed as viable cells at 1 uM after 24 hrs by Annexin V-FITC/propidium iodide-staining based flow cytometry (reference value: 98.2%); format: functional; settings: MCF7, 24 h, read-out: Activity
[10] = test system: PC-3; assay: Antiproliferative activity against human PC3 cells after 48 hrs by MTT assay; format: functional, cell-based; settings: PC-3, 48 h
[11] = test system: Caco-2; assay: Antiproliferative activity against human Caco2 cells after 48 hrs by MTT assay; format: functional, cell-based; settings: Caco-2, 48 h
[12] = target: T1, Vitamin D3 receptor (Homo sapiens, UniProt P11473); assay: Displacement of fluormone VDR red from human full length VDR after 4 hrs by fluorescence polarization assay
T1 sequence (P11473 whole entry): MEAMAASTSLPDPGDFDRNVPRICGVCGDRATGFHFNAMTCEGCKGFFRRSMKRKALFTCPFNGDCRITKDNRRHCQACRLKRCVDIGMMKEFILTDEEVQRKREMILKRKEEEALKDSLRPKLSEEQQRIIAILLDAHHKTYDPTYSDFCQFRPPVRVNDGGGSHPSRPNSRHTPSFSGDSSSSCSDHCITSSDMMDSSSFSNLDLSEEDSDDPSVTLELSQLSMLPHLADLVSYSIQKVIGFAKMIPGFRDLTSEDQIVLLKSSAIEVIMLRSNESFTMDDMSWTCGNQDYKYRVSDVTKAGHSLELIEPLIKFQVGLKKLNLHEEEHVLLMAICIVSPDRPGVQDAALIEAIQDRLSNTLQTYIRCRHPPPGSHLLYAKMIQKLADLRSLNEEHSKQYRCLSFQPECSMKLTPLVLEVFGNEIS

[13] = test system: MCF7; assay: Induction of cell cycle arrest in human MCF7 cells assessed as accumulation at G2/M phase at 1 uM after 24 hrs by propidium iodide-staining based flow cytometry (reference value: 12.41%); format: functional
[14] = test system: MCF7; assay: Induction of cell cycle arrest in human MCF7 cells assessed as accumulation at S phase at 1 uM after 24 hrs by propidium iodide-staining based flow cytometry (reference value: 31.55%); format: functional
[15] = target: T2, Vitamin D3 receptor (Homo sapiens) (UniProt P11473); assay: Transactivation of human GAL4-fused VRD expressed in HEK293 cells co-transfected with human RXRalpha/VDRE after 24 hrs by dual luciferase reporter gene assay; format: cell-based
T2 sequence (whole entry): T1 sequence (P11473 whole entry)

[16] = test system: MCF7; assay: Antiproliferative activity against human MCF7 cells after 48 hrs by MTT assay; format: functional, cell-based; settings: MCF7, 48 h
[17] = AUC in Sprague-Dawley rat at 20 mg/kg, ip measured up to 48 hrs post administration by HPLC analysis; format: ADME, organism-based; design: time < 48 hr, dose 20 mg/kg, route intraperitoneal; settings: in vivo
Method in brief: (§2)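 Male Sprague-Dawley rats (180−220 g), 4 per group, dosed at 5 mg/kg i.v., 20 mg/kg i.p. or 20 mg/kg p.o. Parameters given as mean ± SD (n = 4).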

[18] = Clearance in Sprague-Dawley rat at 20 mg/kg, ip by HPLC analysis; format: ADME, organism-based; settings: in vivo; method in brief: as §2
[19] = AUC in Sprague-Dawley rat at 5 mg/kg, iv measured up to 48 hrs post administration by HPLC analysis; format: ADME, organism-based; design: dose 5 mg/kg, time < 48 hr, route intravenous; settings: in vivo; method in brief: as §2
[20] = AUC in Sprague-Dawley rat at 20 mg/kg, po measured up to 48 hrs post administration by HPLC analysis; format: ADME, organism-based; design: time < 48 hr, dose 20 mg/kg, route oral; settings: in vivo; method in brief: as §2
[21] = MRT in Sprague-Dawley rat at 5 mg/kg, iv by HPLC analysis; format: ADME, organism-based; settings: in vivo; method in brief: as §2
[22] = Half life in Sprague-Dawley rat at 20 mg/kg, ip by HPLC analysis; format: ADME, organism-based; settings: in vivo; method in brief: as §2
[23] = Clearance in Sprague-Dawley rat at 20 mg/kg, po by HPLC analysis; format: ADME, organism-based; settings: in vivo; method in brief: as §2
[24] = Half life in Sprague-Dawley rat at 5 mg/kg, iv by HPLC analysis; format: ADME, organism-based; settings: in vivo; method in brief: as §2
[25] = MRT in Sprague-Dawley rat at 20 mg/kg, ip by HPLC analysis; format: ADME, organism-based; settings: in vivo; method in brief: as §2
[26] = Clearance in Sprague-Dawley rat at 5 mg/kg, iv measured up to 48 hrs post administration by HPLC analysis; format: ADME, organism-based; settings: in vivo; method in brief: as §2
[27] = Bioavailability in Sprague-Dawley rat at 20 mg/kg, ip measured up to 48 hrs after administration by HPLC analysis; format: ADME, organism-based; settings: in vivo; method in brief: as §2
[28] = Oral bioavailability in Sprague-Dawley rat at 20 mg/kg measured up to 48 hrs after administration by HPLC analysis; format: ADME, organism-based; settings: in vivo; method in brief: as §2
[29] = MRT in Sprague-Dawley rat at 20 mg/kg, po by HPLC analysis; format: ADME, organism-based; settings: in vivo; method in brief: as §2
[30] = Half life in Sprague-Dawley rat at 20 mg/kg, po by HPLC analysis; format: ADME, organism-based; settings: in vivo; method in brief: as §2
[31] = test system: Mus musculus; assay: Hypercalcemic effect in ICR mouse at 30 mg/kg/day, ip administered for 7 days measured on day 8 post-dose by MTB-based assay relative to control; format: ADME, organism-based; settings: in vivo, 168 h; method in brief: as §1
[32] = test system: MCF7; assay: Antitumor activity against human MCF7 cells xenografted in BALB/c nude mouse assessed as tumor growth inhibition at 10 mg/kg, ip administered every other day; format: functional, organism-based
Method in brief: (§3)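 MCF7 cells transplanted orthotopically into the breast of athymic nude mice. Dosing at 10 mg/kg i.p. in vehicle of polyoxyethylated castor oil/ethanol/saline 1:1:18, with vehicle and saline control groups. Body weight, tumor volume and serum calcium followed.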

[33] = Drug uptake in human MCF7 cells at 1 uM after 10 mins by HPLC analysis; format: ADME, cell-based; settings: mcf7, 10 min
Method in brief: (§4)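 MCF7 cells were given 1 µM compound in medium with 10% FBS for 10 or 30 min. Cells and medium were extracted separately with chloroform/methanol (3:1, v/v) and analysed by HPLC. Mean ± SEM, n = 3.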

[34] = test system: Mus musculus; assay: Toxicity in BALB/c nude mouse xenografted with human MCF7 cells assessed as change in body weight at 10 mg/kg, ip administered every other day relative to control; format: organism-based; settings: in vivo; method in brief: as §3
[35] = test system: Mus musculus; assay: Toxicity in BALB/c nude mouse xenografted with human MCF7 cells assessed increase in serum calcium levels at 10 mg/kg, ip administered every other day relative to control; format: organism-based; settings: in vivo; method in brief: as §3
[36] = test system: MCF7; assay: Induction of apoptosis in human MCF7 cells xenografted in BALB/c nude mouse at 10 mg/kg, ip administered every other day by TUNEL assay; format: functional, organism-based
Method in brief: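 Apoptosis in MCF7 orthotopic tumor sections from nude mice given 10 mg/kg i.p. was scored by TUNEL staining.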

[37] = Drug uptake in human MCF7 cells at 1 uM after 30 mins by HPLC analysis; format: ADME, cell-based; settings: mcf7, 0.5 h; method in brief: as §4

Structure (SMILES)	Activity [1]	IC50 [2]	Activity [5]	IC50 [6]	Activity [7]	Activity [8]	viability at 1 µM [9]	IC50 [10]	IC50 [11]	IC50 [12]	Activity [13]	Activity [14]	IC50 [16]	also measured
CCn1c(C(=O)N(C)CC(=O)O)ccc1C(CC)(CC)c1ccc(OCCC(O)(CC)CC)c(C)c1	61.76%	2.15 µM	8.42%	5.71 µM	0.17%	3.66%	87.8%	2.25 µM	2.74 µM	0.873 µM	10.57%	27.68%	0.079 µM	Activity [3]: Non-Toxic; Activity [4]: Active; Activity [15]: Dose-dependent effect
CCn1c(C(=O)NC(C)CO)ccc1C(CC)(CC)c1ccc(OCC(O)C(C)(C)C)c(C)c1 (configuration not stated)	63.03%	17.4 µM	7.58%	–	0.15%	2.78%	89.5%	17.4 µM	> 50 µM	0.228 µM	12.52%	24.45%	2.8 µM	AUC at 48 h [17]: 24800 ng·h/mL; CL/F [18]: 13.5 mL/min; AUC at 48 h [19]: 13400 ng·h/mL; AUC at 48 h [20]: 13500 ng·h/mL; MRT [21]: 2.82 h; half-life [22]: 3.96 h; CL/F [23]: 25 mL/min; half-life [24]: 2.44 h; MRT [25]: 8.15 h; clearance [26]: 6.83 mL/min; bioavailability [27]: 46.2%; bioavailability [28]: 25.2%; MRT [29]: 10.8 h; half-life [30]: 6.89 h
CCOc1ccc(NC(=O)c2ccc(C(CC)(CC)c3ccc(OCCC(O)(CC)CC)c(C)c3)n2CC)cc1	–	> 50 µM	–	> 50 µM	–	–	–	> 50 µM	> 50 µM	4.54 µM	–	–	> 50 µM	–
CCn1c(C(=O)NCC#N)ccc1C(CC)(CC)c1ccc(OCCC(O)(CC)CC)c(C)c1	–	> 50 µM	–	> 50 µM	–	–	–	17.8 µM	> 50 µM	0.825 µM	–	–	> 50 µM	–
Cc1cc(C2(c3ccc(OCC(=O)C(C)(C)C)c(C)c3)CCCCC2)ccc1OCC(=O)C(C)(C)C	59.74%	–	8.2%	–	0.33%	2.53%	88.9%	–	–	–	11.41%	28.85%	–	–
CCn1c(C(=O)Nc2cccc(C(F)(F)F)c2)ccc1C(CC)(CC)c1ccc(OCCC(O)(CC)CC)c(C)c1	–	> 50 µM	–	> 50 µM	–	–	–	23.8 µM	> 50 µM	–	–	–	> 50 µM	–
C#CCCOC(=O)c1ccc(C(CC)(CC)c2ccc(OCCC(O)(CC)CC)c(C)c2)n1CC	–	> 50 µM	–	> 50 µM	–	–	–	> 50 µM	> 50 µM	–	–	–	> 50 µM	–
CCN(CC)CCNC(=O)c1ccc(C(CC)(CC)c2ccc(OCCC(O)(CC)CC)c(C)c2)n1CC	68.92%	2.29 µM	7.74%	0.23 µM	0.24%	2.81%	89.2%	3.35 µM	1.63 µM	0.271 µM	4.77%	26.31%	0.55 µM	Activity [31]: Toxic; TGI [32]: Active; Activity [3]: Non-Toxic; Drug uptake [33]: Active; Activity [34]: Non-Toxic; Activity [35]: Non-Toxic; Activity [36]: Active; Drug uptake [37]: Active
CCC(C)C(NC(=O)c1ccc(C(CC)(CC)c2ccc(OCCC(O)(CC)CC)c(C)c2)n1CC)C(=O)OC (configuration not stated)	–	> 50 µM	–	> 50 µM	–	–	–	> 50 µM	> 50 µM	–	–	–	> 50 µM	–
CCn1c(C(=O)Oc2ccc(CC(=O)OC)cc2)ccc1C(CC)(CC)c1ccc(OCCC(O)(CC)CC)c(C)c1	–	> 50 µM	–	> 50 µM	–	–	–	> 50 µM	> 50 µM	–	–	–	> 50 µM	–
CCn1c(C(=O)NC(CO)CCO)ccc1C(CC)(CC)c1ccc(OCCC(O)(CC)CC)c(C)c1 (configuration not stated)	–	3.04 µM	–	24.8 µM	–	–	–	8.76 µM	40.2 µM	–	–	–	31.4 µM	–
